Reference: ChEMBL document CHEMBL2331220, “Benzimidazole clubbed with triazolo-thiadiazoles and triazolo-thiadiazines: new anticancer agents” (2013)

How the values were obtained:
Format in all cases: functional
[1] = tested on: SF-268; experiment: Cytotoxicity against human SF268 cells after 48 hrs by SRB assay; conditions: SF-268, 48 h
Procedure, shortened: (§1)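 NCI 60-line five-dose screen. Cells were preincubated 24 h at 37 °C under 5% CO2 and 100% humidity, and time-zero plates were TCA-fixed when compound was added. Five 10-fold concentrations (0.01–100) were tested for 48 h. Cells were fixed with cold TCA (final 10%, 60 min, 4 °C), stained with 0.4% SRB for 10 min, and read at 515 nm. GI50, TGI and LC50 came from growth-percentage formulas, with out-of-range values given as > or <.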

[2] = tested on: CCRF-CEM; experiment: Cytotoxicity against human CCRF-CEM cells after 48 hrs by SRB assay; procedure, shortened: as §1
[3] = tested on: SF-539; experiment: Cytotoxicity against human SF539 cells after 48 hrs by SRB assay; conditions: SF-539, 48 h; procedure, shortened: as §1
[4] = tested on: SK-MEL-5; experiment: Cytotoxicity against human SK-MEL-5 cells after 48 hrs by SRB assay; conditions: SK-MEL-5, 48 h; procedure, shortened: as §1
[5] = tested on: SK-MEL-2; experiment: Cytotoxicity against human SK-MEL-2 cells after 48 hrs by SRB assay; conditions: SK-MEL-2, 48 h; procedure, shortened: as §1
[6] = tested on: MOLT-4; experiment: Cytotoxicity against human MOLT4 cells after 48 hrs by SRB assay; conditions: MOLT-4, 48 h; procedure, shortened: as §1
[7] = tested on: COLO 205; experiment: Cytotoxicity against human COLO205 cells after 48 hrs by SRB assay; conditions: COLO 205, 48 h; procedure, shortened: as §1
[8] = tested on: CAKI-1; experiment: Cytotoxicity against human Caki1 cells after 48 hrs by SRB assay; conditions: CAKI-1, 48 h; procedure, shortened: as §1
[9] = tested on: A498; experiment: Cytotoxicity against human A498 cells after 48 hrs by SRB assay; conditions: A498, 48 h; procedure, shortened: as §1
[10] = tested on: NCI-H322M; experiment: Cytotoxicity against human NCI-H322M cells after 48 hrs by SRB assay; procedure, shortened: as §1
[11] = tested on: DU-145; experiment: Cytotoxicity against human DU145 cells after 48 hrs by SRB assay; conditions: DU-145, 48 h; procedure, shortened: as §1
[12] = tested on: HCT-116; experiment: Cytotoxicity against human HCT116 cells after 48 hrs by SRB assay; conditions: HCT-116, 48 h; procedure, shortened: as §1
[13] = tested on: U-251; experiment: Cytotoxicity against human U251 cells after 48 hrs by SRB assay; conditions: U-251, 48 h
Procedure, shortened: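 NCI 60-line five-dose screen: cells plated, held 24 h at 37 °C, 5% CO₂ before treatment, with a TCA-fixed time-zero plate. Five final concentrations (0.01–100 µM, 10-fold dilutions) for 48 h. Cells fixed with cold TCA (10% final) and stained with 0.4% SRB in 1% acetic acid. Dye dissolved in 10 mM Tris and read at 515 nm. GI₅₀, TGI and LC₅₀ taken from percent-growth curves.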

[14] = tested on: IGROV-1; experiment: Growth inhibition of human IGROV1 cells at 10 uM after 48 hrs by SRB assay relative to control; conditions: IGROV-1, 48 h, read-out: GI
Procedure, shortened: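 NCI single-dose primary screen: compound added at 1 × 10⁻⁵ M, cultures incubated 48 h. Protein stained with sulforhodamine B. Result given as percent growth of treated cells relative to untreated controls, where negative values mean cell kill.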

[15] = tested on: 786-0; experiment: Cytotoxicity against human 786-0 cells after 48 hrs by SRB assay; conditions: 786-0, 48 h; procedure, shortened: as §1
[16] = tested on: HL-60(TB); experiment: Cytotoxicity against human HL-60(TB) cells after 48 hrs by SRB assay; conditions: HL-60, 48 h
Procedure, shortened: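 NCI five-dose screen: cells preincubated 24 h at 37 °C, 5% CO₂, with time-zero plates TCA-fixed. Five 10-fold dilutions (0.01–100) were added and cells incubated for 48 h, then fixed in 10% TCA for 60 min at 4 °C. Staining used 0.4% SRB in 1% acetic acid, solubilised in 10 mM Tris, with A515 read. GI₅₀, TGI and LC₅₀ were derived from Tz, control and test absorbances.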

[17] = tested on: LOX IMVI; experiment: Cytotoxicity against human LOXIMVI cells after 48 hrs by SRB assay; procedure, shortened: as §1
[18] = read-out: LC50 (the source's name)
[19] = read-out: pLC50 (the source's name) (converted)

O=C(CCc1nnc2sc(-c3ccc(Cl)cc3Cl)nn12)c1nc2ccccc2[nH]1
GI50 ([1]; read-out: GI50): 740 nM
CC50 [1, 18]: 5150 nM
TGI ([1]; read-out: TGI): 2140 nM
GI50 ([1]; read-out: pGI50 (converted)): 741 nM
CC50 [1, 19]: 5130 nM
TGI ([1]; read-out: pTGI (converted)): 2140 nM
GI50 ([2]; read-out: GI50): 265 nM
CC50 [2, 18]: > 100000 nM
TGI ([2]; read-out: TGI): 974 nM
GI50 ([2]; read-out: pGI50 (converted)): 263 nM
CC50 [2, 19]: > 100000 nM
TGI ([2]; read-out: pTGI (converted)): 977 nM
GI50 ([3]; read-out: GI50): 2170 nM
CC50 [3, 18]: 22800 nM
TGI ([3]; read-out: TGI): 4860 nM
GI50 ([3]; read-out: pGI50 (converted)): 2190 nM
CC50 [3, 19]: 22900 nM
TGI ([3]; read-out: pTGI (converted)): 4900 nM
GI50 ([4]; read-out: GI50): 1390 nM
CC50 [4, 18]: 5190 nM
TGI ([4]; read-out: TGI): 2690 nM
GI50 ([4]; read-out: pGI50 (converted)): 1380 nM
CC50 [4, 19]: 5250 nM
TGI ([4]; read-out: pTGI (converted)): 2690 nM
GI50 ([5]; read-out: GI50): 1760 nM
CC50 [5, 18]: > 100000 nM
TGI ([5]; read-out: TGI): 6670 nM
GI50 ([5]; read-out: pGI50 (converted)): 1780 nM
CC50 [5, 19]: > 100000 nM
TGI ([5]; read-out: pTGI (converted)): 6610 nM
GI50 ([6]; read-out: GI50): 282 nM
CC50 [6, 18]: > 100000 nM
TGI ([6]; read-out: TGI): > 100000 nM
GI50 ([6]; read-out: pGI50 (converted)): 282 nM
CC50 [6, 19]: > 100000 nM
TGI ([6]; read-out: pTGI): > 100000 nM
GI50 ([7]; read-out: GI50): 767 nM
CC50 [7, 18]: 5500 nM
TGI ([7]; read-out: TGI): 2210 nM
GI50 ([7]; read-out: pGI50 (converted)): 759 nM
CC50 [7, 19]: 5500 nM
TGI ([7]; read-out: pTGI (converted)): 2190 nM
GI50 ([8]; read-out: GI50): 1450 nM
TGI ([8]; read-out: TGI): 3440 nM
GI50 ([8]; read-out: pGI50 (converted)): 1450 nM
TGI ([8]; read-out: pTGI (converted)): 3470 nM
GI50 ([9]; read-out: GI50): 1100 nM
LC50 (concentration giving 50% net cell kill) ([9]; read-out: LC50): 4890 nM
TGI ([9]; read-out: TGI): 2320 nM
GI50 ([9]; read-out: pGI50 (converted)): 1100 nM
LC50 (concentration giving 50% net cell kill) ([9]; read-out: pLC50 (converted)): 4900 nM
TGI ([9]; read-out: pTGI (converted)): 2340 nM
GI50 ([10]; read-out: GI50): 1760 nM
CC50 [10, 18]: 7940 nM
TGI ([10]; read-out: TGI): 3740 nM
GI50 ([10]; read-out: pGI50 (converted)): 1780 nM
CC50 [10, 19]: 7940 nM
TGI ([10]; read-out: pTGI (converted)): 3720 nM
GI50 ([11]; read-out: GI50): 1200 nM
CC50 [11, 18]: 5020 nM
TGI ([11]; read-out: TGI): 2460 nM
GI50 ([11]; read-out: pGI50 (converted)): 1200 nM
CC50 [11, 19]: 5010 nM
TGI ([11]; read-out: pTGI (converted)): 2450 nM
GI50 ([12]; read-out: GI50): 320 nM
CC50 [12, 18]: 5060 nM
TGI ([12]; read-out: TGI): 1240 nM
GI50 ([12]; read-out: pGI50 (converted)): 316 nM
CC50 [12, 19]: 5010 nM
TGI ([12]; read-out: pTGI (converted)): 1230 nM
GI50 ([13]; read-out: GI50): 1280 nM
CC50 [13, 18]: 5340 nM
TGI ([13]; read-out: TGI): 2610 nM
GI50 ([13]; read-out: pGI50 (converted)): 1290 nM
CC50 [13, 19]: 5370 nM
TGI ([13]; read-out: pTGI (converted)): 2630 nM
inhibition of growth at 10 µM [14]: ≤ 32%
GI50 ([15]; read-out: GI50): 1590 nM
LC50 ([15]; read-out: LC50): 5920 nM
TGI ([15]; read-out: TGI): 3060 nM
GI50 ([15]; read-out: pGI50 (converted)): 1580 nM
LC50 ([15]; read-out: pLC50 (converted)): 5890 nM
TGI ([15]; read-out: pTGI (converted)): 3090 nM
GI50 ([16]; read-out: GI50): 862 nM
CC50 [16, 18]: > 100000 nM
TGI ([16]; read-out: TGI): 5930 nM
GI50 ([16]; read-out: pGI50 (converted)): 871 nM
CC50 [16, 19]: > 100000 nM
TGI ([16]; read-out: pTGI (converted)): 5890 nM
GI50 ([17]; read-out: GI50): 363 nM
TGI ([17]; read-out: TGI): 1590 nM
GI50 ([17]; read-out: pGI50 (converted)): 363 nM
TGI ([17]; read-out: pTGI (converted)): 1580 nM
